The source of these data is ChEMBL document CHEMBL1122951, “Synthesis of new polyoxin derivatives and their activity against chitin synthase from Candida albicans” (J Med Chem, 1985).

Assay [1] deals with Chitin synthase 1 (Candida albicans) (UniProt P23316). As to the kind of experiment: Inhibitory activity against chitin synthase from Candida albicans at a concentration 25 uM. In a few lines: (§1)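 Membrane preparation from C. albicans grown in liquid shake culture in Sabouraud broth, pH 6.5, washed in 0.2 M Tris-HCl pH 7.5 and broken with glass beads. Chitin synthase trypsin-activated just before assay. Substrate UDP-GlcNAc 0.5 mM. Percent inhibition at the stated inhibitor concentration, mean of triplicate assays.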

Assay [2] has the same target. The assay is described as follows: Inhibitory activity against chitin synthase from Candida albicans at a concentration 5 uM. Summed up:
as §1

The target is the same in assay [3]. As to the kind of experiment: Inhibitory activity against chitin synthase from Candida albicans at a concentration 100 uM. Summed up: as §1

The term inhibition denotes the change of the read-out against control, counted positive when it falls. The low end stands for a response near the control, the high end for a response far below the control.

Chitin synthase 1 (Candida albicans), sequence (P23316 whole entry, looked up): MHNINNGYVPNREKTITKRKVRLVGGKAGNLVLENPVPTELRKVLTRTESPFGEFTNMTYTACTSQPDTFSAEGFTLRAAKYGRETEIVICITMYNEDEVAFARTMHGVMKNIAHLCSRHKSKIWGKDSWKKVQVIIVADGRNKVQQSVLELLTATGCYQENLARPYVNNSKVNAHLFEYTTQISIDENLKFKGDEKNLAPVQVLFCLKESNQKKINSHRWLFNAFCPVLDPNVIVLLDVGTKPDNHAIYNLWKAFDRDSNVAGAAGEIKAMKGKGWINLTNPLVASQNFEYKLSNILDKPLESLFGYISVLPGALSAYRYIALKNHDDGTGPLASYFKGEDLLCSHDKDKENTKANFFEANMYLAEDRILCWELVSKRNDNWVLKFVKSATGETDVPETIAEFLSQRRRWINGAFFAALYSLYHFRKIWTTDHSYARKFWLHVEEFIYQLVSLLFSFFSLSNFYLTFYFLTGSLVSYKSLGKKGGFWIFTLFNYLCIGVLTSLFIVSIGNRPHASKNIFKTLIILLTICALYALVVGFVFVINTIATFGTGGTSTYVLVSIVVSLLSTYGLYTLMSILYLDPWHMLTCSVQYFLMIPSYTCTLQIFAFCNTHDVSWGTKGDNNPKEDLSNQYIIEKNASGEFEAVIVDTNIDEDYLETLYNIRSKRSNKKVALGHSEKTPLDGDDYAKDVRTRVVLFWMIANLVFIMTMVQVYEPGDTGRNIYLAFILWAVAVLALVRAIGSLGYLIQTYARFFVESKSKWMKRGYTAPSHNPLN

Consider `C[C@@H](O)[C@H](N)C(=O)N[C@@H](C(=O)O)[C@H]1O[C@@H](n2ccc(=O)[nH]c2=O)[C@H](O)[C@@H]1O`, for which the inhibition was 26% in assay [1], 8% in assay [2] and 53% in assay [3].

As to `C[C@@H](N)C(=O)N[C@@H](C(=O)O)[C@H]1O[C@@H](n2ccc(=O)[nH]c2=O)[C@H](O)[C@@H]1O`, the inhibition in assay [1], in assay [2] and in assay [3] was 0% throughout.

With `N[C@@H](C(=O)N[C@@H](C(=O)O)[C@H]1O[C@@H](n2ccc(=O)[nH]c2=O)[C@H](O)[C@@H]1O)[C@H](O)Cc1ccc(O)cc1`, the values for the inhibition in assay [1], in assay [2] and in assay [3] were 96%, 79% and 100%, respectively.

For `NC(=O)NCCC[C@@H](N)C(=O)N[C@H](C(=O)O)[C@H]1O[C@@H](n2ccc(=O)[nH]c2=O)[C@H](O)[C@@H]1O`, the inhibition in assay [1], in assay [2] and in assay [3] was 0% each time.

On to `C[C@H](N)C(=O)N(C)[C@@H](C(=O)O)[C@H]1O[C@@H](n2ccc(=O)[nH]c2=O)[C@H](O)[C@@H]1O`, for which the inhibition in assay [1], in assay [2] and in assay [3] was 0% throughout.

For `C[C@H](N)C(=O)N[C@@H](C(=O)O)[C@H]1O[C@@H](n2ccc(=O)[nH]c2=O)[C@H](O)[C@@H]1O`, the values for the inhibition in assay [1], in assay [2] and in assay [3] were 20%, 0% and 45%, respectively.

Regarding `C[C@@H](N)CNC(C(=O)O)C1OC(n2ccc(=O)[nH]c2=O)C(O)C1O` (some centres undefined), the inhibition is 0% in assay [1], 0% in assay [2] and 2% in assay [3].

Regarding `NC(=O)NCCC[C@@H](N)C(=O)N[C@@H](C(=O)O)[C@H]1O[C@@H](n2ccc(=O)[nH]c2=O)[C@H](O)[C@@H]1O`, the inhibition in assay [1] worked out at 37%; in assay [2], 0%; in assay [3] it was 80%.
